The source made the active and inactive calls. The rule behind the calls is not given here.
Tests used:
C3H 10T1/2 [1] = experiment: Cytotoxicity against mouse C3H10T1/2 cells assessed as effect on cell viability at 0.1 to 100 uM measured after 48 to 72 hrs by CCK8 assay; type: cell-based; conditions: c3h 10t1/2, 100 µM
Method in brief: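 C3H10T1/2 cells in log phase were seeded at 6×10^3 per well and held 24 h. They were then exposed to DMSO vehicle or compound at 0.1–100 μM for 48 h or 72 h. CCK-8 was added for 30 min at 37 °C and absorbance read at 450 nm.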

Rattus norvegicus [2] = experiment: Effect on serum RANKL level in ovariectomized Sprague-Dawley rat at 10 mg/kg/day, po for 3 months measured post-last dose; type: organism-based; conditions: in vivo
[3] = Cardiotoxicity in ovariectomized Sprague-Dawley rat assessed as effect on heart at 10 mg/kg/day, po for 3 months measured post-last dose; type: toxicity, organism-based; conditions: in vivo
[4] = Toxicity in ovariectomized Sprague-Dawley rat assessed as effect on thymus at 10 mg/kg/day, po for 3 months measured post-last dose; type: organism-based; conditions: in vivo
[5] = Toxicity in ovariectomized Sprague-Dawley rat assessed as effect on alkaline phosphatase level at 10 mg/kg/day, po for 3 months measured post-last dose; type: organism-based; conditions: in vivo
[6] = Toxicity in ovariectomized Sprague-Dawley rat assessed as effect on spleen at 10 mg/kg/day, po for 3 months measured post-last dose; type: organism-based; conditions: in vivo
BMDM [7] = experiment: Anti-osteoporosis activity in C57BL/6 mouse bone marrow macrophages assessed as inhibition of M-CSF/RANKL-induced osteoclast differentiation by measuring reduction in hydroxyapatite resorption at 0.01 to 1 uM measured after 48 hrs by microscopic analysis; type: functional, cell-based
Method in brief: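 BMMs were driven to mature osteoclasts with GST-rRANKL plus M-CSF (30 ng/mL) on collagen-coated plates. Equal numbers were reseeded onto hydroxyapatite-coated wells with GST-rRANKL/M-CSF, with or without compound, for 48 h. Cells were bleached off, resorbed areas imaged by inverted microscope, and percent surface resorbed quantified.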

[8] = Toxicity in ovariectomized Sprague-Dawley rat assessed as effect on aspartate transaminase level at 10 mg/kg/day, po for 3 months measured post-last dose; type: organism-based; conditions: in vivo
BMDM [9] = experiment: (§1) Anti-osteoporosis activity in C57BL/6 mouse bone marrow macrophages assessed as inhibition of M-CSF/RANKL-induced osteoclast differentiation by measuring reduction in NFATc1 gene expression at 0.1 uM supplemented with fresh medium containing compounds every 2 days for 5 by trizol-reagent based RT-PCR analysis; type: functional, cell-based
Method in brief: (§2)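 BMMs from femur/tibia of six-week-old C57BL/6 mice, seeded at 1×10^5 cells/well in complete α-MEM (10% FBS) with M-CSF 30 ng/mL and GST-rRANKL 100 ng/mL, with or without compound at 0.1 μM for 5 days. RNA extracted with TRIzol, reverse-transcribed, then qPCR with SYBR-type premix: 40 cycles of 95 °C 10 s, 56 °C 10 s, 72 °C 30 s.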

BMDM [10] = experiment: as §1, with “c-FOS” for “NFATc1”; type: functional, cell-based; method in brief: as §2
Rattus norvegicus [11] = experiment: Anti-osteoporosis activity in ovariectomized Sprague-Dawley rat assessed as reduction in serum osteocalcin level at 10 mg/kg/day, po for 3 months measured post-last dose; type: functional, organism-based
C3H 10T1/2 [12] = experiment: Osteogenic activity in mouse C3H10T1/2 cells assessed as effect on osteogenic medium-induced osteoblast differentiation by measuring calcium deposition at 0.1 to 10 uM after 14 days by alizarin red dye-based assay; type: cell-based; conditions: c3h 10t1/2, 336 h
Method in brief: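 C3H10T1/2 cells were seeded at 5×10^4 cells/cm² in α-MEM with 10% FBS for 24 h. Osteogenic induction used medium with 5% FBS, 10⁻⁷ M dexamethasone, 50 μM ascorbic acid and 10 mM β-glycerol-phosphate, with or without compound, for 14 days. Cells were fixed in 4.0% formaldehyde and stained with 0.1% Alizarin red (pH 4.4) for 5 min at room temperature.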

[13] = Toxicity in ovariectomized Sprague-Dawley rat assessed as effect on creatinine level at 10 mg/kg/day, po for 3 months measured post-last dose; type: organism-based; conditions: in vivo
Rattus norvegicus [14] = experiment: Anti-osteoporosis activity in ovariectomized Sprague-Dawley rat assessed as reduction in serum PINP level at 10 mg/kg/day, po for 3 months measured post-last dose; type: functional, organism-based
BMDM [15] = experiment: as §1, with “MMP9” for “NFATc1”; type: functional, cell-based; method in brief: as §2
[16] = Toxicity in ovariectomized Sprague-Dawley rat assessed as effect on total cholesterol level at 10 mg/kg/day, po for 3 months measured post-last dose; type: organism-based; conditions: in vivo
[17] = Hepatotoxicity in ovariectomized Sprague-Dawley rat assessed as effect on liver at 10 mg/kg/day, po for 3 months measured post-last dose; type: toxicity, organism-based; conditions: in vivo
[18] = Pulmonary toxicity in ovariectomized Sprague-Dawley rat assessed as effect on lung at 10 mg/kg/day, po for 3 months measured post-last dose; type: organism-based; conditions: in vivo
Rattus norvegicus [19] = experiment: Anti-osteoporosis activity in ovariectomized Sprague-Dawley rat assessed as femur bone mineral density loss at 10 mg/kg/day, po for 3 months measured post-last dose by dual energy X-ray absorptiometry (RVb = 19%); type: functional
[20] = Toxicity in ovariectomized Sprague-Dawley rat assessed as effect on alanine aminotransferase level at 10 mg/kg/day, po for 3 months measured post-last dose; type: organism-based; conditions: in vivo
[21] = Toxicity in ovariectomized Sprague-Dawley rat assessed as effect on blood urea nitrogen level at 10 mg/kg/day, po for 3 months measured post-last dose; type: organism-based; conditions: in vivo
[22] = Toxicity in ovariectomized Sprague-Dawley rat assessed as effect on uterus at 10 mg/kg/day, po for 3 months measured post-last dose; type: organism-based; conditions: in vivo
BMDM [23] = experiment: Anti-osteoporosis activity in C57BL/6 mouse bone marrow macrophages assessed as inhibition of M-CSF/RANKL-induced osteoclast differentiation supplemented with fresh medium containing compounds every 2 days for 5 measured post-last dose by TRAP staining based assay; type: functional, cell-based
Method in brief: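 Mouse (C57BL/6, 6-week) BMMs were plated at 6×10³ cells/well with M-CSF 30 ng/mL overnight, then given complete α-MEM with M-CSF and GST-rRANKL 100 ng/mL plus compound at varied concentrations, refreshed every 2 days. At day 5 cells were fixed in 4% paraformaldehyde and TRAcP-stained; TRAcP+ cells with >3 nuclei were counted.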

Rattus norvegicus [24] = experiment: Anti-osteoporosis activity in ovariectomized Sprague-Dawley rat assessed as reduction in serum CTX1 level at 10 mg/kg/day, po for 3 months measured post-last dose; type: functional, organism-based
[25] = Toxicity in ovariectomized Sprague-Dawley rat assessed as effect on total triglyceride level at 10 mg/kg/day, po for 3 months measured post-last dose; type: organism-based; conditions: in vivo
BMDM [26] = experiment: as §1, with “TRAcP” for “NFATc1”; type: functional, cell-based; method in brief: as §2
Rattus norvegicus [27] = experiment: Anti-osteoporosis activity in ovariectomized Sprague-Dawley rat assessed as reduction in femur bone mass loss at 10 mg/kg/day, po for 3 months measured post-last dose by micro-CT analysis; type: functional, organism-based
[28] = Renal toxicity in ovariectomized Sprague-Dawley rat assessed as effect on kidney at 10 mg/kg/day, po for 3 months measured post-last dose; type: organism-based; conditions: in vivo

O=C(Cn1cc(-c2ccncc2)nn1)Nc1nccs1
Activity (C3H 10T1/2 [1]): Non-Toxic | Activity (Rattus norvegicus [2]): Non-Toxic | Activity [3]: Non-Toxic | Activity [4]: Non-Toxic | Activity [5]: Non-Toxic | Activity [6]: Non-Toxic | inhibition (BMDM [7]): Active | Activity [8]: Non-Toxic | inhibition (BMDM [9]): Active | inhibition (BMDM [10]): Active | Activity (Rattus norvegicus [11]): Active | Activity (C3H 10T1/2 [12]): Non-Toxic | Activity [13]: Non-Toxic | Activity (Rattus norvegicus [14]): Active | inhibition (BMDM [15]): Active | Activity [16]: Non-Toxic | Activity [17]: Non-Toxic | Activity [18]: Non-Toxic | Activity (Rattus norvegicus [19]): 8% | Activity [20]: Non-Toxic | Activity [21]: Non-Toxic | Activity [22]: Non-Toxic | inhibition (BMDM [23]): Dose-dependent effect | IC50 (BMDM [23]; C57BL/6, BMDM, 5 days): 2 nM | Activity (Rattus norvegicus [24]): Active | Activity [25]: Non-Toxic | inhibition (BMDM [26]): Active | Activity (Rattus norvegicus [27]): inactive | Activity [28]: Non-Toxic

Reference: ChEMBL document CHEMBL4304759, “Identifying Novel Anti-Osteoporosis Leads with a Chemotype-Assembly Approach” (J Med Chem, 2019)
